The values below come from ChEMBL document CHEMBL4270664 (J Med Chem, 2018).

pIC50: −log10 of the molar value.

Data set [1] in a line: Half life in mouse at 3 mg/kg, iv. It is filed as ADME, organism-based. The conditions noted are these: in vivo. An outline of the steps:
(§1)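 Mice were dosed at 3 mg/kg intravenously, with plasma sampled at 6 time points and n = 2 mice per time point.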

The nature of data set [2]: Cmax in mouse at 3 mg/kg, iv. In kind it is ADME, organism-based. Also noted: dose 3 mg/kg, route intravenous. The conditions noted are these: in vivo. An outline of the steps:
as §1

Data set [3] in a line: AUClast in mouse at 3 mg/kg, iv. In kind it is ADME, organism-based. Also noted: dose 3 mg/kg, time 0 - last, route intravenous. The conditions noted are these: in vivo. An outline of the steps: as §1
Data set [4] in a line: Clearance in mouse at 3 mg/kg, iv. It is filed as ADME, organism-based. The conditions noted are these: in vivo. Put shortly:
as §1

A short description of data set [5]: Oral bioavailability in mouse at 3 mg/kg. The conditions noted are these: in vivo. It is filed as ADME, organism-based. Put shortly: (§2)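 Mice were dosed at 3 mg/kg by oral or intraperitoneal route in an extended PK study. Oral bioavailability was derived against the iv route.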
A short description of data set [6]: Cmax in mouse at 3 mg/kg, po. It is filed as ADME, organism-based. Also noted: dose 3 mg/kg, route oral. The conditions noted are these: in vivo. Put shortly: as §2
A short description of data set [7]: Cmax in mouse at 3 mg/kg, ip. In kind it is ADME, organism-based. Also on record: dose 3 mg/kg, route intraperitoneal. The conditions noted are these: in vivo. Put shortly: as §2
A short description of data set [8]: Half life in mouse at 3 mg/kg, ip. It is filed as ADME, organism-based. The conditions noted are these: in vivo. An outline of the steps: as §2
Data set [9] deals with High affinity nerve growth factor receptor (Homo sapiens, UniProt P04629). Kind of data set: Inhibition of N-terminal GST-tagged human TRKA cytoplasmic domain (436 to 790 end residues) expressed in baculovirus expression system using fluorecence-labeled substrate by MCE assay.
Chain of High affinity nerve growth factor receptor (P04629 whole entry, the tested form may be a part): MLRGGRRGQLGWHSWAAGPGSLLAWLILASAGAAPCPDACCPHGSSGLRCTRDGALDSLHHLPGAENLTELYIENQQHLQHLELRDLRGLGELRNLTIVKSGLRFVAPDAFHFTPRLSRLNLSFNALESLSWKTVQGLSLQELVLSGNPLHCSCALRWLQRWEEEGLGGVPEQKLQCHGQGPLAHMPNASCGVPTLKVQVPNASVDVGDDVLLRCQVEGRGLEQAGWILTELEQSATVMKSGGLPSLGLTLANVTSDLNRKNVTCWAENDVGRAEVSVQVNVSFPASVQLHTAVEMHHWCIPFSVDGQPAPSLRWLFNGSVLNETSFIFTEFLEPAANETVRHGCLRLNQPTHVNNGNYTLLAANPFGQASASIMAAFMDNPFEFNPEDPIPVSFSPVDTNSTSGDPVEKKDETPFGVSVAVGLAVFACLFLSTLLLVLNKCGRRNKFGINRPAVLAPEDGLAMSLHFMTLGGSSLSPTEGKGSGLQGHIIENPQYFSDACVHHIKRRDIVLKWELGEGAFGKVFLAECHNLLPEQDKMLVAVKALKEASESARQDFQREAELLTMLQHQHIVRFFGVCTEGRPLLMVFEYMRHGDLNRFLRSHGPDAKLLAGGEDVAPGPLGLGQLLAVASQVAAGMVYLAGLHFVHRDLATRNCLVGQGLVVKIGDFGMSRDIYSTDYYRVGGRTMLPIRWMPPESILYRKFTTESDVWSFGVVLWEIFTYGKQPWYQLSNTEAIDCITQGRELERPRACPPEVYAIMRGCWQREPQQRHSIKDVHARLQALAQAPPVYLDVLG
Data set [10] has as its target NT-3 growth factor receptor (Homo sapiens, UniProt Q16288). Description: Inhibition of N-terminal GST-tagged human TRKC cytoplasmic domain (456 to 825 end residues) expressed in baculovirus expression system using fluorecence-labeled substrate by MCE assay.
Data set [11] has as its target Serine/threonine-protein kinase SIK2 (Homo sapiens, UniProt Q9H0K1). Description: Inhibition of N-terminal GST-tagged full length human QIK (1 to 926 end residues) expressed in baculovirus expression system using fluorecence-labeled substrate by MCE assay.
Data set [12] concerns the target STE20-like serine/threonine-protein kinase (Homo sapiens, UniProt Q9H2G2). Description: Inhibition of N-terminal GST-tagged full length human SLK (1 to 1152 end residues) expressed in baculovirus expression system using fluorecence-labeled substrate by MCE assay.
Data set [13] has as its target T1, NUAK family SNF1-like kinase 1 (Homo sapiens, UniProt O60285).
T1 sequence (O60285 whole entry): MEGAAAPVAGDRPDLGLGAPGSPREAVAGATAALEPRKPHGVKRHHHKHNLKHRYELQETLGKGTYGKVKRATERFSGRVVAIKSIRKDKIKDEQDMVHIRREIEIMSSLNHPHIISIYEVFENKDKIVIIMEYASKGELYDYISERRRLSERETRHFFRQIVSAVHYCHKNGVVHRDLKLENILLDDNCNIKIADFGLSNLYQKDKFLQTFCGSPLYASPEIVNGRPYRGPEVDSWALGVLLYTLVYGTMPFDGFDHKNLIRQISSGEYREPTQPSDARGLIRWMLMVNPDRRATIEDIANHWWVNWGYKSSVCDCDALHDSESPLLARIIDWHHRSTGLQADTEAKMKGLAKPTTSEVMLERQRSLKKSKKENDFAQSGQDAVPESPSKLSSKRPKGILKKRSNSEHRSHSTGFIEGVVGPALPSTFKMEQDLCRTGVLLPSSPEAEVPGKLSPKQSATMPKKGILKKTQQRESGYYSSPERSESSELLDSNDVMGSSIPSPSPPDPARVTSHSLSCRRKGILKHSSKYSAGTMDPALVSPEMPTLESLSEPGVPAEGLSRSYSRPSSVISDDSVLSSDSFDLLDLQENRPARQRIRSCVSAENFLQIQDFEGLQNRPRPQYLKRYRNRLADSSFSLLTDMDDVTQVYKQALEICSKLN
Description: Inhibition of N-terminal GST-tagged full length human NuaK1 (1 to 661 end residues) expressed in baculovirus expression system using fluorecence-labeled substrate by MCE assay.

The target in data set [14] is Mast/stem cell growth factor receptor Kit (Homo sapiens, UniProt P10721). Description: Inhibition of N-terminal GST-tagged human KIT cytoplasmic domain (544 to 976 end residues) expressed in baculovirus expression system using fluorecence-labeled substrate by MCE assay.
Chain of Mast/stem cell growth factor receptor Kit (P10721 whole entry, the tested form may be a part): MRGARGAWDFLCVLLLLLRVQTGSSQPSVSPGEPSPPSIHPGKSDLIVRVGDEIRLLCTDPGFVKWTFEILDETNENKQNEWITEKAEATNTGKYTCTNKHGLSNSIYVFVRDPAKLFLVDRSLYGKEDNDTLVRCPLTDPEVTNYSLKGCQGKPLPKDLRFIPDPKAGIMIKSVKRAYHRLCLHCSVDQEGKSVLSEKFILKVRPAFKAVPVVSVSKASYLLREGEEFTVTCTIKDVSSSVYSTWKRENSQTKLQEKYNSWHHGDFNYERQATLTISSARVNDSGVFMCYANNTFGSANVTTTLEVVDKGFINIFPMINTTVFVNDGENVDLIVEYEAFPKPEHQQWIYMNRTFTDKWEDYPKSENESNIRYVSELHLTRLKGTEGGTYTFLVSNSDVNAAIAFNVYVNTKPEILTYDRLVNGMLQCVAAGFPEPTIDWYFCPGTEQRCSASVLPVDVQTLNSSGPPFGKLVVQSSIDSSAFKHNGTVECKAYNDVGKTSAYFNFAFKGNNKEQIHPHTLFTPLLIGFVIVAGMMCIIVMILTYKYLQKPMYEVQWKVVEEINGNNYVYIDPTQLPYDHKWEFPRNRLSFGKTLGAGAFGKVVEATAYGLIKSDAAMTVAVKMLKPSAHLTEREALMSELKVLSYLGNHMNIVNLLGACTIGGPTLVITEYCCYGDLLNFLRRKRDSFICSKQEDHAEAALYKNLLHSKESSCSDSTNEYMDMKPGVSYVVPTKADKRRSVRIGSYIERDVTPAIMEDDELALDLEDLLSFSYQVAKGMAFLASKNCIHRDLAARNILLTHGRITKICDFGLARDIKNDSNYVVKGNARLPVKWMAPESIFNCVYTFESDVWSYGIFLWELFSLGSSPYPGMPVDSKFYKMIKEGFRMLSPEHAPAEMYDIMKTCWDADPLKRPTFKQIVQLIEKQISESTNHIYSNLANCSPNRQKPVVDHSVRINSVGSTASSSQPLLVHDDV
The nature of data set [15]: Tmax in NSG mouse xenografted with human 697 cells at 30 mg/kg, ip administered as single dose. It is filed as ADME, organism-based. The conditions noted are these: in vivo. In general terms: A xenograft is tissue or cells of one species grown in another, often human tumour cells in immunodeficient mice.
Data set [16] is described as follows: Half life in NSG mouse xenografted with human 697 cells at 30 mg/kg, ip administered as single dose. It is filed as ADME, organism-based. The conditions noted are these: in vivo.
The species named for the next data set is Mus musculus. Kind of data set: animal or person. The conditions noted are these: Mus musculus, 697, ip, 10 min, read-out: INH.
The target of data set [17] is T2, Tyrosine-protein kinase Mer (Homo sapiens) (UniProt Q12866).
T2 sequence (whole entry): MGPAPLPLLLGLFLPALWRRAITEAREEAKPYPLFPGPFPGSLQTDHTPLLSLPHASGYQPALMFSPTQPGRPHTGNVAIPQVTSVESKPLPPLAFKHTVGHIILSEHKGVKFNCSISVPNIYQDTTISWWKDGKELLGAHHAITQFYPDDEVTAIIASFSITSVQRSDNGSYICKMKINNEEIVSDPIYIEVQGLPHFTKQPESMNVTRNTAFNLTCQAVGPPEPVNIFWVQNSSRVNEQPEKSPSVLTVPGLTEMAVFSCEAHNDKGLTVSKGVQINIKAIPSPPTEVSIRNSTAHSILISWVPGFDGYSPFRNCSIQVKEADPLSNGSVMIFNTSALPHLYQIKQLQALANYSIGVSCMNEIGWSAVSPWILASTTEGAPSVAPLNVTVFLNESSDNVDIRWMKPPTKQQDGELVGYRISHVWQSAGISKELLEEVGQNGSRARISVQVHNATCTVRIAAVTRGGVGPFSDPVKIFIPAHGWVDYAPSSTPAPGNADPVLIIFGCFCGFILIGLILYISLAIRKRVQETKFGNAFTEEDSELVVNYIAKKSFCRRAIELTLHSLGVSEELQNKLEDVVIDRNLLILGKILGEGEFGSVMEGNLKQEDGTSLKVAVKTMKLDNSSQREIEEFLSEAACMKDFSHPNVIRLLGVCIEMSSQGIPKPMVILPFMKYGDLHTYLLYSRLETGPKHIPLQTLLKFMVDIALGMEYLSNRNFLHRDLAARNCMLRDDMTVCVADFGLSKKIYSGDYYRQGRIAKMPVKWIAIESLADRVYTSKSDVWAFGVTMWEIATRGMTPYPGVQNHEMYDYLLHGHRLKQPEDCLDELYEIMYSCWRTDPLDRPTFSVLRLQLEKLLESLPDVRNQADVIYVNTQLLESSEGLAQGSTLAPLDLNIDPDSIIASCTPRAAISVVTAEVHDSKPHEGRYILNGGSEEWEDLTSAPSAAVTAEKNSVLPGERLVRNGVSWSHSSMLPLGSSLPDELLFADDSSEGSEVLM
The conditions noted are these: 100 nM.

Broadly, the half-life is how long it takes for the measured level to halve. A higher half-life goes with slow loss. One may read the Cmax as the maximum level reached in the sampled fluid or tissue. In general, AUC(0-t) refers to exposure summed from dosing to a finite time, without extrapolation to infinity. Lower therefore signals low exposure. What is called clearance is a measure of how efficiently the substance is removed, as volume per time. A lower clearance goes with a low capacity for elimination. A word on the bioavailability: it is the share of a dose that reaches the circulation, judged against a reference dose that is usually intravenous. Read a low bioavailability as poor availability. As a reminder, the pIC50 is −log10 of the IC50, conventionally taken in molar units. Low readings indicate a high IC50, high ones a low IC50. By Tmax is commonly meant the time at which the peak concentration occurs.

Chain of STE20-like serine/threonine-protein kinase (Q9H2G2 whole entry): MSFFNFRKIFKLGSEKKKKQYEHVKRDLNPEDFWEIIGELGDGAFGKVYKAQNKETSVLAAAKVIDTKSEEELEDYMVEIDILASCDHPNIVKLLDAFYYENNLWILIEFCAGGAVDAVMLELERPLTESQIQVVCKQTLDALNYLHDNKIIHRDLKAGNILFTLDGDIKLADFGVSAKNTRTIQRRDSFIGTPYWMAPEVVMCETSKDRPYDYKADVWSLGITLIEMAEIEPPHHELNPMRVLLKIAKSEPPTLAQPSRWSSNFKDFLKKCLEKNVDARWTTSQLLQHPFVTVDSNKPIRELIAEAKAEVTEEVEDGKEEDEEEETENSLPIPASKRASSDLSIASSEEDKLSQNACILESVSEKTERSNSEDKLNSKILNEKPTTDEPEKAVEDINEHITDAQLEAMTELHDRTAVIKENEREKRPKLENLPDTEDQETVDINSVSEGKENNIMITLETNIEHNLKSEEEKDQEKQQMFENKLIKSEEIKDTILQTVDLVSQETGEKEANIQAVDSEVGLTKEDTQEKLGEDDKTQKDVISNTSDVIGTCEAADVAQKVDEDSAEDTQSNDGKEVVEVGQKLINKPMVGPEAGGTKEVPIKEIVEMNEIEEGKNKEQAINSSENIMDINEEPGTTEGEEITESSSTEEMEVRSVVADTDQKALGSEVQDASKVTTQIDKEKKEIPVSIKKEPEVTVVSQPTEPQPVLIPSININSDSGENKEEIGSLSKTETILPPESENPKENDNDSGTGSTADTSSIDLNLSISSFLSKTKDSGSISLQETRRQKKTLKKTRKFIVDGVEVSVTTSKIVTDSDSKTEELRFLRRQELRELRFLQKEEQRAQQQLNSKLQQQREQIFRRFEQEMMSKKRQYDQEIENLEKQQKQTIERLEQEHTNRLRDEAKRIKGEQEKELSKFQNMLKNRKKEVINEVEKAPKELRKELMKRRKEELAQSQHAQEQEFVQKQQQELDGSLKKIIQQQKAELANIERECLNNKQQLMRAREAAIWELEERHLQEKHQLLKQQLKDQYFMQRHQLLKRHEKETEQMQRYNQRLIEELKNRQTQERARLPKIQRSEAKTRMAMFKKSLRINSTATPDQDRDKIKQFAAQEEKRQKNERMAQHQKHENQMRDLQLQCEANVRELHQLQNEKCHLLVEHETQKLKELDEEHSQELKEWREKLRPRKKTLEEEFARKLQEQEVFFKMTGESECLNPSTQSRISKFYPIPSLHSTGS
Chain of NT-3 growth factor receptor (Q16288 whole entry, the tested form may be a part): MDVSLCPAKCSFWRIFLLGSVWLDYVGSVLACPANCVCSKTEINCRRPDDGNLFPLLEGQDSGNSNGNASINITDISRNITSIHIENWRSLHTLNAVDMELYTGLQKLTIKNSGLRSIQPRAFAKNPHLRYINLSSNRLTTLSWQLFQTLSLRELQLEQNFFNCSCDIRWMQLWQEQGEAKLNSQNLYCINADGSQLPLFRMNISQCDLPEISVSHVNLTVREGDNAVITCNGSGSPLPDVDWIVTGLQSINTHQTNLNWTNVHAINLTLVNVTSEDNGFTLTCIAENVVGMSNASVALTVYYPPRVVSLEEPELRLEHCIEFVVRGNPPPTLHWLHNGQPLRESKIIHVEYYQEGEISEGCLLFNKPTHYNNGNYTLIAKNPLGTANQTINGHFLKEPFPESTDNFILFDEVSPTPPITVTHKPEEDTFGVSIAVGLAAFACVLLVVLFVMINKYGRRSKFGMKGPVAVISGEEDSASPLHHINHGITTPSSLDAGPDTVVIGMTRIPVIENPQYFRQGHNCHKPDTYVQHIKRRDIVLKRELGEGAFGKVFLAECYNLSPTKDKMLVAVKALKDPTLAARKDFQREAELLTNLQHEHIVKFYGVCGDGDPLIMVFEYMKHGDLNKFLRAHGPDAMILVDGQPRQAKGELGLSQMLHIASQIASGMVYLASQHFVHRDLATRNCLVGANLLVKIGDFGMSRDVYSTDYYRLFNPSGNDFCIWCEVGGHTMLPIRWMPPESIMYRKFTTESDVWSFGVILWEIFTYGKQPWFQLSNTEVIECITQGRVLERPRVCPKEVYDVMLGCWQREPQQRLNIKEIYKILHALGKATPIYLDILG
Chain of Serine/threonine-protein kinase SIK2 (Q9H0K1 whole entry): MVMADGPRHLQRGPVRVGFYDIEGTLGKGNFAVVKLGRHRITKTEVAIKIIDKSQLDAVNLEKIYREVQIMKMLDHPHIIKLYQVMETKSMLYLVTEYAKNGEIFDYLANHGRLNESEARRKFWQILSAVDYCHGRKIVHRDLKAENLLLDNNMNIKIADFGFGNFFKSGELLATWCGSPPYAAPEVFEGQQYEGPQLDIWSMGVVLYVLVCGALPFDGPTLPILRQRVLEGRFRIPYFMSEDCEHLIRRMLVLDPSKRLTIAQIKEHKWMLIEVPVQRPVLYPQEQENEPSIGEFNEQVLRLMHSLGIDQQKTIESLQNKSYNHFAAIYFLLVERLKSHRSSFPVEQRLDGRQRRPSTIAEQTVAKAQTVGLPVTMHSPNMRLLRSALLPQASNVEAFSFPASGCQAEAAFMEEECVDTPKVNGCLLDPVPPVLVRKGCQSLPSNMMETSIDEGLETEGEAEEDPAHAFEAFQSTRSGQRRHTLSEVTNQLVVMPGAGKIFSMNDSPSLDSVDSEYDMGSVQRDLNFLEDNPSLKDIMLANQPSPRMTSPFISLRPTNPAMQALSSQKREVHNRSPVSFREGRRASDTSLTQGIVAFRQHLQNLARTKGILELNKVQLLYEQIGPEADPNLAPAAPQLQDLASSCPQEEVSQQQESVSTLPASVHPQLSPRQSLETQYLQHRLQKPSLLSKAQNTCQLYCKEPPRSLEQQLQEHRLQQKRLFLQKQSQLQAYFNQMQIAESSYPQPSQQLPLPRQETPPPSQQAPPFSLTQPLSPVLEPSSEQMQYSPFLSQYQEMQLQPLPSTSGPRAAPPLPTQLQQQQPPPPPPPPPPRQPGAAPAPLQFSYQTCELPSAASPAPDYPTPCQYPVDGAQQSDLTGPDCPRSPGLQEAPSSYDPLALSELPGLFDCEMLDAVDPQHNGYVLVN

Compound `CCC[C@H](C)Nc1ncc2c(-c3ccnc(N4CCNCC4)c3)cn([C@H]3CC[C@H](O)CC3)c2n1` had a half-life in data set [1] of 2.6 h. In data set [2], the concentration peaked (Cmax) at 3.5 µM. This compound also gave an AUC(0-t) in data set [3] of 1.5 µM·h. The same compound came in with a clearance in [4] of 55 mL/min/kg.
The matching figures for `CCC[C@H](C)Nc1ncc2c(-c3cnn(C4CCNCC4)c3)cn([C@H]3CC[C@H](O)CC3)c2n1`: 2.1 h, 13.8 µM, 2.8 µM·h and 32 mL/min/kg.
As for `CCC[C@H](C)Nc1ncc2c(-c3ccc(CN4CCCN(C)CC4)cc3)cn([C@H]3CC[C@H](O)CC3)c2n1`, the figures for the half-life in data set [1], in data set [8] and in [16] were 3 h, 1.43 h and 3 h, respectively. The results for the Cmax in data set [2], in data set [6] and in data set [7] were 5.2 µM, 0.061 µM and 0.6 µM, respectively. In data set [3], this compound returned an AUC(0-t) of 2.7 µM·h. In addition, the clearance in data set [4] is 29 mL/min/kg. The same compound yielded a bioavailability in [5] of 15%. Besides, the pIC50 is 8.44 in [9]; 8.08 in data set [10]; less than 7.00 in data set [11]; 7.33 in [12]; less than 7.00 in data set [13]; less than 7.00 in data set [14]. Further, in data set [15], the Tmax is 5 min. Besides, the inhibition at 30 mg/kg in the data set filed under Mus musculus was 75%.
In data set [1], `CCC[C@H](C)Nc1ncc2c(-c3ccc(S(=O)(=O)N4CCN(C)CC4)cc3F)cn([C@H]3CC[C@H](O)CC3)c2n1` had a half-life of 0.65 h. In data set [2], the concentration peaked (Cmax) at 6.5 µM. In addition, the AUC(0-t) in [3] came to 1.6 µM·h. In data set [4], this compound displayed a clearance of 50 mL/min/kg.
The matching figures for `CCC[C@H](C)Nc1ncc2c(-c3ccc(CN4C5CCC4CC5)cc3)cn([C@H]3CC[C@H](O)CC3)c2n1`: 1.8 h, 0.1 µM, 0.28 µM·h and 302 mL/min/kg.
Taken in the same sequence, the figures for `CCC[C@H](C)Nc1ncc2c(-c3ccc(CN4CCOCC4)cc3)cn([C@H]3CC[C@H](O)CC3)c2n1` were 1.4 h, 8.6 µM, 2.2 µM·h and 41 mL/min/kg.
For `CCCCNc1ncc2c(-c3ccc(CN4CCN(C)CC4)cc3)cn([C@H]3CC[C@H](O)CC3)c2n1`, in [17], the inhibition was 100%.
On to `CCC[C@H](C)Nc1ncc2c(-c3ccc(CNCCN(CC)CC)cc3)cn([C@H]3CC[C@H](O)CC3)c2n1`, for which the half-life in data set [1] is 3.65 h. In data set [2], this compound gave a Cmax of 1.7 µM. The same compound showed an AUC(0-t) in [3] of 1.2 µM·h. In data set [4], this compound showed a clearance of 54 mL/min/kg.
